pKi: −log10 of the molar value.
Tests used:
[1] = Half-life of washout rate of radioactivity from the cerebellum.; assay type: ADME, tissue-based
Outline: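 Rats received the 11C tracer by tail vein (3-30 MBq, 350-450 ng, buffered saline), 3 per time point. Cerebellar radioactivity (%ID/g) was followed over time after injection, and the half-life of its washout was derived from that time course.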

[2] = Log P at pH 7.4; assay type: physicochemical; details: buffer
Outline: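 Partition of the radiolabelled compound between 1-octanol and 0.02 M phosphate buffer at pH 7.4.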

[3] = species: Rattus norvegicus; test: Biodistribution of radioactivity in rat thalamus upon Tail-Vein injection of [11C]-labeled compound after 15 min; assay type: ADME, organism-based; details: in vivo, iv, 0.25 h
[4] = species: Rattus norvegicus; test: Biodistribution of radioactivity in rat thalamus upon Tail-Vein injection of [11C]-labeled compound after 30 min; assay type: ADME, organism-based; details: in vivo, iv, 0.5 h
[5] = species: Rattus norvegicus; test: Biodistribution of radioactivity in rat thalamus upon Tail-Vein injection of [11C]-labeled compound after 45 min; assay type: ADME, organism-based; details: in vivo, iv, 0.75 h
[6] = species: Rattus norvegicus; test: Biodistribution of radioactivity in rat blood upon Tail-Vein injection of [11C]-labeled compound after 15 min; assay type: ADME, organism-based; details: in vivo, iv, 0.25 h
[7] = species: Rattus norvegicus; test: Biodistribution of radioactivity in rat blood upon Tail-Vein injection of [11C]-labeled compound after 30 min; assay type: ADME, organism-based; details: in vivo, iv, 0.5 h
[8] = species: Rattus norvegicus; test: Biodistribution of radioactivity in rat blood upon Tail-Vein injection of [11C]-labeled compound after 45 min; assay type: ADME, organism-based; details: in vivo, iv, 0.75 h
[9] = species: Rattus norvegicus; test: Biodistribution of radioactivity in rat blood upon Tail-Vein injection of [11C]-labeled compound after 5 min; assay type: ADME, organism-based; details: in vivo, iv
[10] = species: Rattus norvegicus; test: Biodistribution of radioactivity in rat blood upon Tail-Vein injection of [11C]-labeled compound after 60 min; assay type: ADME, organism-based; details: in vivo, iv, 1 h
[11] = species: Rattus norvegicus; test: Biodistribution of radioactivity in rat cerebellum upon Tail-Vein injection of [11C]-labeled compound after 15 min; assay type: ADME, organism-based; details: in vivo, iv, 0.25 h
[12] = species: Rattus norvegicus; test: Biodistribution of radioactivity in rat cerebellum upon Tail-Vein injection of [11C]-labeled compound after 30 min; assay type: ADME, organism-based; details: in vivo, iv, 0.5 h
[13] = species: Rattus norvegicus; test: Biodistribution of radioactivity in rat cerebellum upon Tail-Vein injection of [11C]-labeled compound after 45 min; assay type: ADME, organism-based; details: in vivo, iv, 0.75 h
[14] = species: Rattus norvegicus; test: Biodistribution of radioactivity in rat cerebellum upon Tail-Vein injection of [11C]-labeled compound after 5 min; assay type: ADME, organism-based; details: in vivo, iv
[15] = species: Rattus norvegicus; test: Biodistribution of radioactivity in rat cerebellum upon Tail-Vein injection of [11C]-labeled compound after 60 min; assay type: ADME, organism-based; details: in vivo, iv, 1 h
[16] = species: Rattus norvegicus; test: Biodistribution of radioactivity in rat cortex upon Tail-Vein injection of [11C]-labeled compound after 15 min; assay type: ADME, organism-based; details: in vivo, iv, 0.25 h
[17] = species: Rattus norvegicus; test: Biodistribution of radioactivity in rat cortex upon Tail-Vein injection of [11C]-labeled compound after 30 min; assay type: ADME, organism-based; details: in vivo, iv, 0.5 h
[18] = species: Rattus norvegicus; test: Biodistribution of radioactivity in rat cortex upon Tail-Vein injection of [11C]-labeled compound after 45 min; assay type: ADME, organism-based; details: in vivo, iv, 0.75 h
[19] = species: Rattus norvegicus; test: Biodistribution of radioactivity in rat thalamus upon Tail-Vein injection of [11C]-labeled compound after 5 min; assay type: ADME, organism-based; details: in vivo, iv
[20] = species: Rattus norvegicus; test: Biodistribution of radioactivity in rat cortex upon Tail-Vein injection of [11C]-labeled compound after 5 min; assay type: ADME, organism-based; details: in vivo, iv
[21] = species: Rattus norvegicus; test: Biodistribution of radioactivity in rat cortex upon Tail-Vein injection of [11C]-labeled compound after 60 min; assay type: ADME, organism-based; details: in vivo, iv, 1 h
[22] = species: Rattus norvegicus; test: Biodistribution of radioactivity in rat hippocampus upon Tail-Vein injection of [11C]-labeled compound after 15 min; assay type: ADME, organism-based; details: in vivo, iv, 0.25 h
[23] = species: Rattus norvegicus; test: Biodistribution of radioactivity in rat hippocampus upon Tail-Vein injection of [11C]-labeled compound after 30 min; assay type: ADME, organism-based; details: in vivo, iv, 0.5 h
[24] = species: Rattus norvegicus; test: Biodistribution of radioactivity in rat hippocampus upon Tail-Vein injection of [11C]-labeled compound after 45 min; assay type: ADME, organism-based; details: in vivo, iv, 0.75 h
[25] = species: Rattus norvegicus; test: Biodistribution of radioactivity in rat hippocampus upon Tail-Vein injection of [11C]-labeled compound after 5 min; assay type: ADME, organism-based; details: in vivo, iv
[26] = species: Rattus norvegicus; test: Biodistribution of radioactivity in rat hippocampus upon Tail-Vein injection of [11C]-labeled compound after 60 min; assay type: ADME, organism-based; details: in vivo, iv, 1 h
[27] = species: Rattus norvegicus; test: Biodistribution of radioactivity in rat hypothalamus upon Tail-Vein injection of [11C]-labeled compound after 15 min; assay type: ADME, organism-based; details: in vivo, iv, 0.25 h
[28] = species: Rattus norvegicus; test: Biodistribution of radioactivity in rat hypothalamus upon Tail-Vein injection of [11C]-labeled compound after 30 min; assay type: ADME, organism-based; details: in vivo, iv, 0.5 h
[29] = species: Rattus norvegicus; test: Biodistribution of radioactivity in rat hypothalamus upon Tail-Vein injection of [11C]-labeled compound after 45 min; assay type: ADME, organism-based; details: in vivo, iv, 0.75 h
[30] = species: Rattus norvegicus; test: Biodistribution of radioactivity in rat hypothalamus upon Tail-Vein injection of [11C]-labeled compound after 5 min; assay type: ADME, organism-based; details: in vivo, iv
[31] = species: Rattus norvegicus; test: Biodistribution of radioactivity in rat hypothalamus upon Tail-Vein injection of [11C]-labeled compound after 60 min; assay type: ADME, organism-based; details: in vivo, iv, 1 h
[32] = species: Rattus norvegicus; test: Biodistribution of radioactivity in rat striatum upon Tail-Vein injection of [11C]-labeled compound after 15 min; assay type: ADME, organism-based; details: in vivo, iv, 0.25 h
[33] = species: Rattus norvegicus; test: Biodistribution of radioactivity in rat striatum upon Tail-Vein injection of [11C]-labeled compound after 30 min; assay type: ADME, organism-based; details: in vivo, iv, 0.5 h
[34] = species: Rattus norvegicus; test: Biodistribution of radioactivity in rat striatum upon Tail-Vein injection of [11C]-labeled compound after 45 min; assay type: ADME, organism-based; details: in vivo, iv, 0.75 h
[35] = species: Rattus norvegicus; test: Biodistribution of radioactivity in rat striatum upon Tail-Vein injection of [11C]-labeled compound after 5 min; assay type: ADME, organism-based; details: in vivo, iv
[36] = species: Rattus norvegicus; test: Biodistribution of radioactivity in rat striatum upon Tail-Vein injection of [11C]-labeled compound after 60 min; assay type: ADME, organism-based; details: in vivo, iv, 1 h
[37] = molecular target: Sodium-dependent serotonin transporter (Homo sapiens, UniProt P31645); test: In vitro binding affinity on cloned Serotonin transporter
Chain of Sodium-dependent serotonin transporter (P31645 whole entry): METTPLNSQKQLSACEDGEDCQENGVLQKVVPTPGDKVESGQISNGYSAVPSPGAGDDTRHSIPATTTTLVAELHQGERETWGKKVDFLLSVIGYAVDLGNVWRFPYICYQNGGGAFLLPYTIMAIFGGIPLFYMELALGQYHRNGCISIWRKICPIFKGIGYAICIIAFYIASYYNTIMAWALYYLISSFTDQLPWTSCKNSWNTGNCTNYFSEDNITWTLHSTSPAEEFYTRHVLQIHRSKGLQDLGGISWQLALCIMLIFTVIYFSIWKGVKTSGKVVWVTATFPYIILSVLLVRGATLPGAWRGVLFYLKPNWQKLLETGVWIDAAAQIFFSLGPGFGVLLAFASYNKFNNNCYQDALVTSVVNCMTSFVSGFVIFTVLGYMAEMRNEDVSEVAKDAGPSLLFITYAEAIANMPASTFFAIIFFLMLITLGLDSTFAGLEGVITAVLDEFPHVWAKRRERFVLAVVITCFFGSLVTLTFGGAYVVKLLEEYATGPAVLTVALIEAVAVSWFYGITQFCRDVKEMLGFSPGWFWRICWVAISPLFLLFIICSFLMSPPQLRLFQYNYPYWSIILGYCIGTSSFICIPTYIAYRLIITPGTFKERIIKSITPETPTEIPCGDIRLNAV
Outline: (§1)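 Competition binding in triplicate on membranes from cloned human transporters. Radioligands: SERT [3H]paroxetine 0.2 nM with 10.3 µg protein, NET [3H]nisoxetine 1.0 nM with 16.9 µg, DAT [3H]WIN 35,428 1.0 nM with 6.2 µg. Buffer 50 mM Tris-Cl pH 7.4 with 150 mM NaCl/5 mM KCl (SERT, NET) or 100 mM NaCl (DAT). Incubated 40 min at 37 °C, then filtered on PEI-soaked GF/B filters. Nonspecific binding set with duloxetine 1 µM (SERT), desipramine 10 µM (NET) or nomifensine 10 µM (DAT). IC50 from nonlinear fit; Ki by Cheng-Prusoff.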

[38] = species: Rattus norvegicus; test: Biodistribution of radioactivity in rat thalamus upon Tail-Vein injection of [11C]-labeled compound after 60 min; assay type: ADME, organism-based; details: in vivo, iv, 1 h
[39] = molecular target: Sodium-dependent dopamine transporter (Homo sapiens, UniProt Q01959); test: In vitro binding affinity on cloned Dopamine transporter; outline: as §1
Chain of Sodium-dependent dopamine transporter (Q01959 whole entry): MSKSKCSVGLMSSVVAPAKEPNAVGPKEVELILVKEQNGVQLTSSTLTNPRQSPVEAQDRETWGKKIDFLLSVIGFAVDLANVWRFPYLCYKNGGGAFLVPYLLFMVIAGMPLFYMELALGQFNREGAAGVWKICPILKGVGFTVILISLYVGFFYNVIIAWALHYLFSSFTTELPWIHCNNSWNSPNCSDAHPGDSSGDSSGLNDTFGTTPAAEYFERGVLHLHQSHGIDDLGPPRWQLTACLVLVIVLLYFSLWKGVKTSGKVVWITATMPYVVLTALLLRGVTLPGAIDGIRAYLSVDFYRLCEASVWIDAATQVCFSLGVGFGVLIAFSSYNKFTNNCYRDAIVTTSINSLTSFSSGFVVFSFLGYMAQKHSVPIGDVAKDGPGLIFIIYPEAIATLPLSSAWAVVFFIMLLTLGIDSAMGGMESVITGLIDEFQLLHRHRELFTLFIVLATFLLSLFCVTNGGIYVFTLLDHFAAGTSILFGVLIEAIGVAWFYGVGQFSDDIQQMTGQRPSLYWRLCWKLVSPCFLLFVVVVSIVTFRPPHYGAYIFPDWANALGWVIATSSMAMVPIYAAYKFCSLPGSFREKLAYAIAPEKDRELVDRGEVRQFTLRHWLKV

[40] = species: Rattus norvegicus; test: Biodistribution of radioactivity in rat blood upon Tail-Vein injection of [11C]-labeled compound after 30 min upon; assay type: ADME, organism-based; details: in vivo, iv, 0.5 h
[41] = molecular target: Sodium-dependent noradrenaline transporter (Homo sapiens, UniProt P23975); test: In vitro binding affinity on cloned Norepinephrine transporter
Chain of Sodium-dependent noradrenaline transporter (P23975 whole entry): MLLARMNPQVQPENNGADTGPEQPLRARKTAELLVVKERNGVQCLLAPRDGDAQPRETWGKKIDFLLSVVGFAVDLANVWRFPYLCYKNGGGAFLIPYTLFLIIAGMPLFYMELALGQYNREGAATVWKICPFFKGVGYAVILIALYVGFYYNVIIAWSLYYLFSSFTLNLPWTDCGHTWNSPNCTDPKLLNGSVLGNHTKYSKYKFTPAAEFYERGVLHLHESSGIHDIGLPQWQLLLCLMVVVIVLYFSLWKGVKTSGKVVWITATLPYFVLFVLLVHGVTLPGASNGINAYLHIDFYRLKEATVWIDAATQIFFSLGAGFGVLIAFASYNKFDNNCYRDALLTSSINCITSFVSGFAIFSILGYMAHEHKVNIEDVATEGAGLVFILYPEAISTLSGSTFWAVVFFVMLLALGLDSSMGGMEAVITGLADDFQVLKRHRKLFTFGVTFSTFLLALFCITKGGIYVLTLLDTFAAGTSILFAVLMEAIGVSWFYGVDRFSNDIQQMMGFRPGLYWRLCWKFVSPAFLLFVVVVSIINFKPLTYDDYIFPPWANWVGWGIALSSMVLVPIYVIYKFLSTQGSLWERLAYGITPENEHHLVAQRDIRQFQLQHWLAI
Outline: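 Competition binding in triplicate on membranes from cloned human transporters. Buffer 50 mM Tris-Cl pH 7.4 with 150 mM NaCl/5 mM KCl (SERT, NET) or 100 mM NaCl (DAT). Incubated 40 min at 37 °C, then filtered on PEI-soaked GF/B filters. Nonspecific binding set with duloxetine 1 µM (SERT), desipramine 10 µM (NET) or nomifensine 10 µM (DAT). IC50 from nonlinear fit; Ki by Cheng-Prusoff.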

Structure (SMILES)	T1/2 [1]	ID/g [3]	ID/g [4]	ID/g [6]	ID/g [9]	ID/g [10]	ID/g [11]	ID/g [12]	ID/g [14]	ID/g [15]	ID/g [16]	ID/g [17]	ID/g [19]	ID/g [20]	ID/g [21]	ID/g [22]	ID/g [23]	ID/g [25]	ID/g [26]	ID/g [27]	also measured
CN(C)Cc1ccccc1Sc1ccc(C#N)cc1N [DASB]	15.6 min	1.21%	0.8%	0.31%	0.58%	0.06%	0.54%	0.27%	0.76%	0.07%	1.29%	0.74%	1.15%	1.46%	0.32%	1.06%	0.72%	1.13%	0.35%	1.39%	logD [2]: 2.707; ID/g [5]: 0.64%; ID/g [7]: 0.22%; ID/g [8]: 0.1%; ID/g [13]: 0.13%; ID/g [18]: 0.48%; ID/g [24]: 0.49%; ID/g [28]: 1.02%; ID/g [29]: 0.8%; ID/g [30]: 1.25%; ID/g [31]: 0.62%; ID/g [32]: 1.24%; ID/g [33]: 0.77%; ID/g [34]: 0.55%; ID/g [35]: 1.24%; ID/g [36]: 0.35%; pKi [37]: 8.96; ID/g [38]: 0.49%; pKi [39]: 5.85
CN(C)Cc1ccccc1Sc1ccc(Cl)cc1N	25.4 min	1.54%	1.65%	0.28%	0.39%	0.08%	0.75%	0.47%	1.03%	0.23%	1.33%	1.14%	1.43%	1.39%	0.73%	1.12%	1.04%	1.06%	0.74%	1.48%	logD ([2]; read-out: logD): 3.55; ID/g [40]: 0.14%; ID/g [28]: 1.47%; ID/g [30]: 1.36%; ID/g [31]: 1.19%; ID/g [32]: 1.34%; ID/g [33]: 1.17%; ID/g [35]: 1.36%; ID/g [36]: 0.79%; pKi [41]: 6.64; pKi [37]: 9.57; ID/g [38]: 1.24%; pKi [39]: 6.94
